Source: ChEMBL document CHEMBL4513216, “Probing the Open Global Health Chemical Diversity Library for Multistage-Active Starting Points for Next-Generation Antimalarials” (ACS Infect Dis, 2020)

Test: Toxicity liver stage against HepG2, at 10uM
Assay type: cell-based
Parameters: test concentration 10 uM, cell line HepG2-A16-CD81EGFP
Conditions: human, HepG2-A16-CD81EGFP cells; read-out: INHIBITION
Outline: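 Uninfected HepG2-A16-CD81EGFP cells, 3 × 10^3 per well, 1536-well, plated on prespotted compound at 10 μM final, parasite-free screening media added to match infected plates; puromycin 10 μM positive, DMSO 0.5% negative; run in parallel with 48 h PbLuc assay at 37 °C, 5% CO2; viability by CellTiter-Glo luminescence, normalized to controls.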

SMILES	cytotoxicity at 10 µM [%]
CCCn1cc(NC(=O)Nc2ccc(F)c(C(=O)NC)c2)cn1	6.98
CNC(=O)c1cn[nH]c1C1(C)CCCN(Cc2nccn2C(C)C)C1 (centres undefined)	-2.73
COc1cccc2c1ccn2CCC(=O)N1CCC(C(=O)O)CC1	7.08
CCC(CNC(=O)c1nc(=O)[nH][nH]1)Oc1cccc(C(F)(F)F)c1 (centres undefined)	-6.25
Cc1ccc(NC2CCCN(CCCc3ccccc3)C2)nn1 (centres undefined)	-2.81
CC(C)(N)c1cn(C2CCN(C(=O)CCC3CCCCC3)CC2)nn1	-6.53
c1cnc2c(c1)CN(C1CCOC1)CCN2CC1CC1 (centres undefined)	4.92
COCCN1CCC(CNC(=O)C2(C#N)CCCCC2)CC1	-11.1
N#CCCN(C(=O)CN1CCCC1c1ccccc1Cl)c1ccccc1 (centres undefined)	8.22
Cc1nc(C)n(CC2CCCN(CCCOc3ccc(F)cc3)C2)n1 (centres undefined)	-3.08
OC1(CN2CCCC2)COCCN(c2ncnc3[nH]cnc23)C1 (centres undefined)	0.458
CC(C)c1nnc(CN2CCN(C(C)c3nc(C4CC4)no3)CC2)o1 (centres undefined)	3.48
CCNC(=O)[C@@H]1C[C@@H](N)CN1C(=O)c1[nH]c2ccccc2c1CC	0.106
CCCc1ccc(S(=O)(=O)Nc2ccc(=O)n(C)c2)cc1	43.5
O=C(CCn1ccnc1)N1CC[C@@H](c2ccc3ccccc3c2)[C@H](O)C1	-0.288
COc1cc(C2SCC(=O)Nc3[nH]ncc32)cc(OC)c1OC (centres undefined)	8.49
Cc1cnn(CCNCc2ccc(OCc3cscn3)cc2)c1	-5.48
CC(C)COCc1cncc2c1CCN(Cc1cnn(C)c1)C2	-7.96
O=C(O)CSC1CCc2ccccc2NC1=O (centres undefined)	1.13
CC(C#N)CSc1ccccc1NCC(=O)NCc1ccccc1 (centres undefined)	-7.89
Cc1ccc(O[C@@H]2C[C@H]3CN(C(=O)c4cnccn4)CCN3C2)cc1	1.12
CN1CCC(N2CCC(CN(Cc3ccncc3)C3CCC3)CC2)CC1	-7.19
COCC(=O)N1C[C@@H](c2cc(O)nc(C)n2)[C@H](c2ccccc2F)C1	5.62
COc1ccc(CN2CC[C@@]3(O)CCCC[C@H]3C2)cc1C(=O)O	-3.12
COCc1cc(NCCc2ccc(F)cc2)n2nccc2n1	-12.6
CCc1nc(CN2CCN(C(=O)C3(C#N)CCCC3)CC2)cs1	0.38
COCC(=O)Nc1ccc([C@@H](O)[C@H]2COCC(=O)N2CC(C)C)cc1	17.6

SMILES	cytotoxicity at 10 µM [%]
Cc1nc2ccc(C(=O)N3CCn4c(C)nnc4C3)cc2nc1C	-6.2
O=S(=O)(Cc1ccccc1F)Cc1nnnn1C1CC1	-16.5
N#Cc1cc(F)ccc1Cn1cnc(C2CCC2)cc1=O	-5.32
Cn1c2ccccc2c2ncn(CCN3CCOCC3)c(=O)c21	15.7
CCOC1COC2(CCN(Cc3ccc(F)cc3)CC2)C1 (centres undefined)	-0.508
O=C1NCC[C@]12CN(Cc1cccnc1)C[C@H]2c1ccccc1	-137
Cc1cc(-c2ccccc2C(=O)O)nc(C2CCCN(C(C)C)C2)n1 (centres undefined)	-4.47
CCOc1ncccc1NC(=O)N1CCOCC1C (centres undefined)	10.3
CCN1CCN(c2nc3cn(-c4cnn(CC)c4)c(=O)c-3c[nH]2)CC1	4.01
CCC(CO)N(Cc1ccco1)C(=O)c1sccc1NC(C)=O (centres undefined)	3.36
Cc1ccccc1NC(=O)N1CCN(C(=O)C2CC2)[C@@H]2CS(=O)(=O)C[C@@H]21	2.78
Cc1occc1C(=O)Nc1cccc(C(=O)OCC2CCCN2)c1 (centres undefined)	-2.09
CCCc1nnsc1C(=O)N1CCN(CC(O)C2CC2)CC1 (centres undefined)	-7.78
O=c1[nH]c(NC2CCCC2)nc2nccc(-c3ccco3)c12	0.74
Cc1csc2c(N3CCC(NCCCC4CCOC4)CC3)ncnc12 (centres undefined)	3.3
Cc1cc(N2CCC(O)(CN(C)C(=O)CCN)CC2)c2cnccc2n1	-3.3
Cc1nc(CCCNC(=O)c2cc(F)ccc2O)n[nH]1	-5.32
CNC(=O)CN1CCCC12CCN(C(=O)c1cccc(F)c1)CC2	6.62
CC1CCCN(C(=O)c2ccc(N(C)Cc3cnn(C)c3)nc2)C1 (centres undefined)	2.22
Cc1cccc(CCC(=O)Nc2ccnn2C2CCS(=O)(=O)C2)c1 (centres undefined)	0.499
Cc1oc(-c2cccs2)nc1C(=O)N(C)C1(C#N)CCC1	5.09
CCn1cnnc1CCNC(=O)c1ccc(F)c(Br)c1	5.36
O=C(C1NCCc2[nH]cnc21)N1CCC2(CC1)CNc1ccccc12 (centres undefined)	1.04
O=C1[C@@H]2CN(C3CCOCC3)C[C@H]2CCN1CC1CC1	4.17
Cc1cc(C)n(CC(=O)N2CCCC2c2cc3cccnc3[nH]2)n1 (centres undefined)	3.94
Cc1cccc(C)c1OCCNC(=O)CNC(=O)C1CCCC1	-122
CCOCC(C)(C)NC(=O)Nc1cc(F)ccc1OC	-3.12
